Most compounds without a hit are left out; they make up all but 2.2% or so of the library.
PDI inh: inhibitors of human PDI, primary screen, biochemical, turbidity, single point, plate reader; PDI insulin aggregation turbidity, A650, 90 min; inhibition, % at 10 µM; 0.052% of 350,000 active; AID 588391, 2011;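 active = mean inhibition across replicates of 30% or more, whatever share of single replicates reach that level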
Target sequence (P07237 whole entry, looked up): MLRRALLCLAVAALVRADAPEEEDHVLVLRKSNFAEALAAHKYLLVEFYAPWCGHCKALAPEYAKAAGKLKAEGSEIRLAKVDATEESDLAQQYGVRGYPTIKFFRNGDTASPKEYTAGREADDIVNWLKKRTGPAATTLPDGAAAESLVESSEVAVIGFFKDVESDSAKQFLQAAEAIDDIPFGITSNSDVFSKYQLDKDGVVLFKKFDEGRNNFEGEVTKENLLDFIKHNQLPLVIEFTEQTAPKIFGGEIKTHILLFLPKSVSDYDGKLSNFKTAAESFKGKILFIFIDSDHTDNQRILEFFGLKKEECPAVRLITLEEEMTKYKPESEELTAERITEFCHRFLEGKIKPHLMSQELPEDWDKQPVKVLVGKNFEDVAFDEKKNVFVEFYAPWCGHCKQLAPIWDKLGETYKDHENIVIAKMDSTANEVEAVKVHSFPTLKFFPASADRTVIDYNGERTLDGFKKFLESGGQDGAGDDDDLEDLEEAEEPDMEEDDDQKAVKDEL
FN deposition inh: inhibitors of fibronectin matrix deposition, primary screen, AH1F cells, Alexa488-fibronectin fluorescence, plate reader; AH1F fibroblasts, overnight; inhibition, % at 12.6 µM; 0.086% of 350,000 active; AID 743247, 2014;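 active = mean inhibition across replicates of 30% or more, regardless of how many single replicates reach that level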
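Measured by – fluorescence 485/525 nm · System – AH1F fibroblast monolayer, labelled fibronectin deposition · Amount – 10000 cells per well · Buffer or medium – serum-reduced DMEM (2% serum) · Doses – single dose, pinned · Also added – fluorescent fibronectin at 24 nM final · Schedule – 1 h cell attachment, overnight exposure to compound and label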
Ecoli rRNA inh: reduced GFP signal of wild-type E. coli, primary screen, bacterial rRNA inhibitor project, GFP/RFP fluorescence, OD600, single point. E. coli WT GFP vs humanized-ribosome RFP mutants, 24 h; stronger effect = lower value; DMSO median 0, no signal -100. GFP signal change (wild-type ribosome), % (no concentration beside the values). 1.6% of 350,000 active. AID 720706, 2013;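 active = significant combined selectivity score with lowered wild-type GFP, culture density cut under 30%, mutant RFP and density less affected; inactive = any of these conditions unmet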
PvdQ inh: P. aeruginosa PvdQ acylase inhibitors, primary screen, biochemical, fluorescence, plate reader and imaging, single point; 0.063% of 340,000 active; purified PvdQ acylase; PvdQ acylase [Pseudomonas aeruginosa LESB58]; inhibition, % at 10 µM; AID 488965, 2010; in the data active = inhibition above about 30%, passing the limit was not always enough
Env fusion inh: inhibitors of HIV-1 Env-driven cell-cell fusion, primary screen, HeLa-JRFL effector, CEM21 target cells, luciferase. inhibition, % at 12.3 µM. 1.1% of 360,000 active;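 active = mean replicate inhibition score of at least 50 and every replicate individually at or above 50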
ERp5 block: inhibitors of ERp5-driven insulin aggregation, primary screen, biochemical, turbidity, absorbance 650 nm, single point; Protein disulfide-isomerase A6 (Homo sapiens), Q15084; 90 min; 0.05% of 350,000 active; inhibition, % at 9.99 µM; AID 651711, 2012;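 active = mean replicate inhibition above about 25%, with every replicate also reaching it, limit read from the data, passing the limit was not always enough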
Of the large screens only hits and unclear results are named; the others gave an inactive call; ! = not confirmed by another sample; [ ] = another dose, or the depositor's remark.

O=C(Nc1ccccc1F)N1C[C@@H]2[C@H](c3ccccc31)[C@H](CO)N2C(=O)c1ccc(F)cc1	none (no result: PDI inh, FN deposition inh, PvdQ inh, Env fusion inh)
CCOC(=O)N(C)C[C@@H]1OCc2ccccc2-c2ccccc2C(=O)N([C@@H](C)CO)C[C@H]1C	none (no result: PDI inh, PvdQ inh, Env fusion inh)
C[C@H](CO)N1C[C@H](C)[C@@H](CN(C)C)OCCCC[C@H](C)Oc2ccc(NS(=O)(=O)c3cccs3)cc2C1=O	none (no result: PDI inh, PvdQ inh)
Cc1ccc(S(=O)(=O)N[C@H]2CC[C@H](CC(=O)NCc3ccc(Cl)c(Cl)c3)O[C@H]2CO)cc1	none (no result: PDI inh, FN deposition inh, PvdQ inh)
COc1ccc(S(=O)(=O)Nc2cccc3c2O[C@@H](CN(C)S(=O)(=O)c2cccs2)[C@H](C)CN([C@@H](C)CO)C3=O)cc1	none (no result: PDI inh, FN deposition inh, PvdQ inh)
C[C@H](CO)N1C[C@H](C)[C@@H](CN(C)CC2CC2)OCCCC[C@H](C)Oc2ccc(NC(=O)CCC(F)(F)F)cc2C1=O	none (no result: PDI inh, FN deposition inh, PvdQ inh)
CCCc1c(C(=O)N2CCN(c3ccccc3OC)CC2)cnn1-c1ccccc1	none
CO[C@H]1CN(C)C(=O)c2cc(NC(=O)C3CCCC3)ccc2OC[C@H](C)N(C(=O)CC2CC2)C[C@@H]1C	none (no result: PDI inh, FN deposition inh, PvdQ inh)
FC(F)(F)c1cccc(NC(=S)Nc2ccc(Cl)c(Cl)c2)c1	Ecoli rRNA inh -49
COc1cc(OC)nc(Oc2ccccc2C(=O)Oc2ccccc2Cl)n1	Ecoli rRNA inh -23 (no result: FN deposition inh, Env fusion inh)
CC12CCC3C(CCC4CC(O)CCC43C)C1CC(O)C2 (stereo unspecified)	Ecoli rRNA inh -28
C[C@H]1CN([C@@H](C)CO)C(=O)c2cc(-c3cccc(C#N)c3)cnc2O[C@@H]1CN(C)C(=O)C1CCC1	none (no result: PDI inh, FN deposition inh, PvdQ inh)
COc1ccc([C@@H]2[C@@H]3C(=O)N(C(C)(C)C)C(=O)[C@@H]3[C@]3(Cc4ccc(Cl)cc4)C(=O)N(c4ccc(C)cc4)C(=O)N23)cc1	none
COc1ccc(C2=NS(=O)(=O)N(C)C(C(=O)N3CCCCC3C)=C2)cc1 (stereo unspecified)	Env fusion inh 60 (no result: PDI inh)
CC(C)CCN(N=O)[C@@H](Cc1ccccc1)CN(N=O)[C@@H](Cc1ccccc1)CN(C)N=O	Env fusion inh 93
Clc1ccc(CSc2nnc(Cn3cnc4ccccc43)o2)cc1	Env fusion inh 87 (no result: Ecoli rRNA inh, ERp5 block)
CCCc1c(C(=O)Nc2ccc(OC)cc2)cnn1-c1ccccc1	Ecoli rRNA inh -24
NNc1nc2c(Cl)ccc(Cl)c2s1	Ecoli rRNA inh -26.4
Cc1ccc(-c2ccc(C3[C@H]4CNC[C@@H]3N4Cc3nccs3)cc2)cc1 (stereo partly specified)	none (no result: PDI inh, PvdQ inh, Env fusion inh)
C[C@H](CO)N1C[C@H](C)[C@@H](CN(C)C(=O)C2CCCCC2)OCCCC[C@H](C)Oc2ccc(NC(=O)CCCN(C)C)cc2C1=O	none (no result: PDI inh, FN deposition inh, PvdQ inh, ERp5 block)
CS(=O)(=O)NCCSCc1ccc(Cl)cc1	none (no result: Ecoli rRNA inh, ERp5 block)
CC1=Nc2ccccc2N=C(NC(=O)CSC(=S)N2CCCCC2)C1c1ccccc1 (stereo unspecified)	Ecoli rRNA inh -21
C[C@H](CO)N1C[C@H](C)[C@@H](CN(C)Cc2ccc(Cl)c(Cl)c2)OCCCC[C@H](C)Oc2ccc(NS(=O)(=O)c3ccc(F)cc3)cc2C1=O	Env fusion inh 78[16.7 µM] (no result: PDI inh, PvdQ inh)
CC(=O)c1ccc(NC(=S)NC(C)c2ccc(Cl)cc2Cl)cc1 (stereo unspecified)	Ecoli rRNA inh -49 (no result: FN deposition inh)
C[C@@H]1CCCCO[C@@H](CN(C)C(=O)CCCN(C)C)[C@@H](C)CN([C@@H](C)CO)C(=O)c2cc(NS(=O)(=O)c3cccs3)ccc2O1	none (no result: PDI inh, FN deposition inh, PvdQ inh, Env fusion inh, ERp5 block)
CC(C)C[C@@]12C(=O)N(c3ccc(Br)cc3)C(=O)N1[C@H](c1ccc(Br)cc1)[C@@H]1C(=O)N(C(C)(C)C)C(=O)[C@@H]12	Env fusion inh 80
COc1ccc2c3c(n(C)c2c1)[C@H](CO)N(CC1CC1)CC31CCN(Cc2ccc(F)cc2)CC1	none (no result: PDI inh, FN deposition inh, PvdQ inh, Env fusion inh)
C=CC[C@]12CCc3ccccc3C1N(c1ccc(C(=O)OCC)cc1)C2=O (stereo partly specified)	Env fusion inh 61
COCC(=O)N1C[C@H](C)[C@H](OC)CN(C)C(=O)c2cc(NC(=O)NC(C)C)ccc2OC[C@H]1C	none (no result: PDI inh, PvdQ inh)
CN(c1ccccc1)S(=O)(=O)c1cccc(NC(=O)C2=NNC(=O)CC2)c1	Env fusion inh 63.7
COc1ccc(Cl)cc1NC(=O)c1cc(-c2ccccc2O)n[nH]1	none (no result: Ecoli rRNA inh, ERp5 block)
CC(C)(C)OC(=O)N(CCc1ccccc1)Cc1ccc(OCc2cccc(NC(=O)C3CC3)c2)cc1	none (no result: FN deposition inh)
Cc1cccc(-n2ncc3c(NC(C)C)ncnc32)c1	FN deposition inh 31
Cc1sc2ncnc(N3CCCC(C)C3)c2c1C (stereo unspecified)	Ecoli rRNA inh -28
Cc1ccc(S(=O)(=O)N[C@H]2CC[C@H](CC(=O)NCCN3CCCCC3)O[C@H]2CO)cc1	none (no result: PDI inh, PvdQ inh)
CCCCc1nn(-c2cc(Cl)ccc2OC)c2c1C(=O)CC(C)(C)C2	Env fusion inh 57
O=[N+]([O-])c1ccc2nc(NN=Cc3ccc(O)cc3)sc2c1	Ecoli rRNA inh -12 (no result: FN deposition inh)
c1ccc2[nH]c(SCc3cn4cccnc4n3)nc2c1	FN deposition inh 31 (no result: Ecoli rRNA inh, ERp5 block)
CCOC(=O)c1csc(NC(=O)CCSc2ccccc2)n1	none (no result: FN deposition inh)
CSc1ccccc1C(=O)C1CCCN(C(=O)CCc2cccnc2)C1 (stereo unspecified)	FN deposition inh 45
COc1ccc(N2C(=O)N3[C@H](c4cccc(C)c4)[C@@H]4C(=O)N(Cc5ccccc5)C(=O)[C@@H]4[C@]3(Cc3ccccc3)C2=O)cc1	Env fusion inh 85.8 (no result: PDI inh, PvdQ inh)
C[n+]1cc2c3c(ccc2c2ccc4cc5c(cc4c21)OCO5)OCO3	FN deposition inh 52, Env fusion inh 110 (no result: PDI inh, Ecoli rRNA inh, PvdQ inh)
CCCCCn1c(CCNC(=O)c2cccs2)nc2ccccc21	Ecoli rRNA inh -30.1 (no result: FN deposition inh, Env fusion inh)
COc1ccc(C2c3ccc(O)cc3Oc3ncn(CCN4CCOCC4)c(=N)c32)cc1OC (stereo unspecified)	PDI inh 54
COc1ccc(C2c3ccc4ccccc4c3Oc3ncn(CCN4CCOCC4)c(=N)c32)cc1OC (stereo unspecified)	FN deposition inh 30 (no result: Ecoli rRNA inh)
Cc1ccc(OCCN2CCN(c3ncnc4sc(C)c(C)c34)CC2)cc1	Env fusion inh 85 (no result: Ecoli rRNA inh, ERp5 block)
O=C(Cc1ccccn1)N[C@H]1C=C[C@H](CC(=O)N2CCCCC2)O[C@H]1CO	none (no result: PDI inh, PvdQ inh)
CN(C[C@H](Cc1ccccc1)N(C[C@H](Cc1ccccc1)N(CCC(C)(C)C)N=O)N=O)N=O	Env fusion inh 62 (no result: Ecoli rRNA inh, ERp5 block)

Assay outcomes from PubChem.
